From PubChem BioAssay
hERG protect: hERG rescue from dofetilide block, primary screen, cell-based, CHO-hERG, FluxOR thallium flux, dofetilide IC70 | Voltage-gated inwardly rectifying potassium channel KCNH2 (Homo sapiens), Q12809 | dofetilide IC70 present | activation (rescue from dofetilide block), less the hit threshold, % at 10 µM | hit rate 0.51% among 310,000 | AID 1511, 2009;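 active = activation above the mean of controls blocked by dofetilide plus 5 SD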;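 also: thallium influx through hERG after potassium depolarization seen as dye fluorescence rise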
Target sequence (Q12809 whole entry, looked up): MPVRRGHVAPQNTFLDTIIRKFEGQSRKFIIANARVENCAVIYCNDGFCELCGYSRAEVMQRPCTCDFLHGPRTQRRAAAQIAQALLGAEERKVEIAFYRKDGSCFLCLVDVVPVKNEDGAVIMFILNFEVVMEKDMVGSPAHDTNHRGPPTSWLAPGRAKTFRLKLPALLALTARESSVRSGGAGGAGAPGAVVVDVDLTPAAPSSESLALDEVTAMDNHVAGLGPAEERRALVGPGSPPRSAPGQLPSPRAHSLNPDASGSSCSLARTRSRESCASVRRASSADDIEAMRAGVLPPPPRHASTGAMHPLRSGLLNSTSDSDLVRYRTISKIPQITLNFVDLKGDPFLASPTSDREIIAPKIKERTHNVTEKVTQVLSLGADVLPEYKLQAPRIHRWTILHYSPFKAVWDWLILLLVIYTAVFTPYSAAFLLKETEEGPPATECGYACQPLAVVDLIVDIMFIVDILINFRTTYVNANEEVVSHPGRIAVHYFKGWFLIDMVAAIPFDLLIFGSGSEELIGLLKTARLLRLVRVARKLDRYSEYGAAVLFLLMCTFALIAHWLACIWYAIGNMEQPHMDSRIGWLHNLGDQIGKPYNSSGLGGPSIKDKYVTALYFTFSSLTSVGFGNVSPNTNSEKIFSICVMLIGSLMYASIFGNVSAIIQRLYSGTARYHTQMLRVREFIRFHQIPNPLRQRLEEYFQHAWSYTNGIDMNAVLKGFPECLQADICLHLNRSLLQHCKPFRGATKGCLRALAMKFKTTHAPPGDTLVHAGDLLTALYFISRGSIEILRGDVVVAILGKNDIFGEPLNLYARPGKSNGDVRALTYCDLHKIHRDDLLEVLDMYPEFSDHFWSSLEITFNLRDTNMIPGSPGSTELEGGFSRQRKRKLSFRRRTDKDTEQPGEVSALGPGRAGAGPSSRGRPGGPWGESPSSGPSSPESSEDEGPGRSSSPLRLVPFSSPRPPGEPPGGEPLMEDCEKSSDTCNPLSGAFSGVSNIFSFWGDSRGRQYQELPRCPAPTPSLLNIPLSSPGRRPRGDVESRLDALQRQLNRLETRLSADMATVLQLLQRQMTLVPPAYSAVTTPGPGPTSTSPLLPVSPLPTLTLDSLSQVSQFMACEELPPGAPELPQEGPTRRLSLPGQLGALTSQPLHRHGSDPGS
Kir21 inh: inhibitors of mouse Kir2.1 inward-rectifier potassium channel. HEK293-Kir2.1, FluxOR thallium flux fluorescence; hits give low values. hit rate 0.85% among 310,000. AID 1672, 2009. B-score at 10 µM. Inward rectifier potassium channel 2 (Mus musculus), P35561;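 active = fluorescence ratio B-score at or below minus 3 SD of library scores, with starting-brightness B-score within 2 SD, cut at about -4.2 in these data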;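 also: channel flux triggered by added potassium and thallium sulfate stimulus; B-score of peak minus minimum fluorescence over baseline after thallium stimulus; more negative B-score means stronger Kir2.1 block with less thallium influx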
KCNQ1 block: inhibitors of human KCNQ1 channel, primary screen, cell-based, thallium flux, high-throughput; CHO-K1 KCNQ1, FluxOR thallium flux fluorescence; hits give high values; B-score at 10 µM; hit rate 1.3% among 310,000; AID 2642, 2010;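 active = compounds whose thallium flux B-score, printed positive for inhibition, exceeds three library SD while starting fluorescence stays within three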;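 also: channel opened by potassium depolarization with thallium stimulus after 20 min compound exposure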
KCNQ1 pot: potentiators or activators of KCNQ1 channel, primary screen, cell-based, thallium flux, high-throughput; Potassium voltage-gated channel subfamily KQT member 1 (Homo sapiens), P51787; CHO-K1 KCNQ1, thallium flux FluxOR fluorescence; hits give high values; B-score at 10 µM; hit rate 0.35% among 310,000;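 active = fluorescence ratio B-score, a plate-corrected score, at least three library SD, with initial intensity B-score within 5 SD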
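System: Stable KCNQ1 CHO-K1 line | Incubation: 90 min dye loading and 20 min compound exposure, both at room temperature | Measure: Ratio B score | Medium: Assay buffer for compound exposure, DMSO matched across wells | Compound dosing: Single-concentration screen | Probe or stimulus: K+/Tl+ depolarizing stimulus | Measured by: Kinetic FluxOR fluorescence, 10 s baseline plus 110 s post-stimulus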
KCNK9 inh: KCNK9 potassium channel inhibitors, primary screen, HEK293 cells, thallium flux | B-score at 10 µM | hit rate 1.2% among 310,000 | FluxOR thallium flux fluorescence; hits give low values;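 active = ratio B-score over 3 SD below the library mean, with starting fluorescence within 5 SD of its mean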;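 also: negative B-score means less thallium flux so channel inhibition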
KCNK3 inh: human KCNK3 channel inhibitors, primary screen, CHO cells, FluxOR thallium flux, B-score | AID 602410, 2012 | B-score at 10 µM | FluxOR fluorescence; hits give low values | hit rate 0.84% among 340,000;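 active = B-score under library mean minus 4 SD, starting fluorescence ratio at most library mean plus 5 SD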;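 also: more negative B-score means stronger inhibition of thallium flux through KCNK3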
KCNK9 block conf: KCNK9 potassium channel inhibitors, confirmation, HEK293 cells, thallium flux, duplicate. shares compounds with KCNK9 inh. FluxOR thallium flux fluorescence. inhibition, % at 10 µM. hit rate 43% among 4,900;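 active = thallium signal inhibited by more than 5 SD of the compound-free buffer control wells, on both duplicate plates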
Kir2-1 spec: mouse Kir2.1 channel inhibition, confirmation, selectivity assay for KCNK9 modulator project, cell-based, HEK293, thallium flux. shares compounds with KCNK9 inh. Kir2.1 cells, FluxOR thallium flux fluorescence. inhibition, % at 10 µM. hit rate 4% among 4,900. AID 492993, 2010;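 active = thallium signal drop more than 5 SD beyond the mean of the no-compound control wells, seen in both duplicate plates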;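 also: signal is fluorescence rise after thallium addition divided by baseline fluorescence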
HEK293 Tl ctr: thallium flux in non-induced HEK293 cells, confirmation, counter-screen for KCNK9 inhibitor project, cell-based, second counter screen, non-induced KCNK9-HEK293 | shares compounds with KCNK9 inh | FluxOR thallium flux | inhibition, % at 10 µM | hit rate 40% among 4,900;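 active = thallium signal drop beyond 5 SD of the untreated control mean, on both duplicate plates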
A number is an active result; . = inactive; / = no result shown. This is a sample that favours compounds with a hit; in the whole collection about 3.7% have one here.

SMILES | hERG protect | Kir21 inh | KCNQ1 block | KCNQ1 pot | KCNK9 inh | KCNK3 inh | KCNK9 block conf | Kir2-1 spec | HEK293 Tl ctr
COc1c(C)cc(C(=O)C2CCCN(Cc3cccc(C)n3)C2)cc1C (stereo not drawn) | . | . | . | . | . | . | / | / | /
CSc1ccc(C(=O)C2CCCN(Cc3cnc(SC)nc3)C2)cc1 (stereo not drawn) | . | . | . | . | . | . | . | . | .
Cc1ccc(CN2CCCC(C(=O)c3cccc(C(F)(F)F)c3)C2)o1 (stereo not drawn) | . | . | . | . | . | . | . | . | .
CC1CN(O)C2CCc3c(no[n+]3[O-])C12O (stereo not drawn) | . | . | . | . | . | . | / | / | /
COP(=O)(/C=C(\Cl)c1ccccc1)/C=C(\Cl)c1ccccc1 | . | . | . | . | . | . | / | / | /
Cc1ccc(CN2CCCC(C(=O)c3sccc3C)C2)o1 (stereo not drawn) | . | . | . | . | . | . | . | . | .
Cc1oc(-c2ccc(F)cc2F)nc1CN1C[C@@H]2C[C@@H](C1)c1cccc(=O)n1C2 | . | . | . | . | . | . | / | / | /
CCCCn1c(=O)c(C(=O)NCc2ccc(Cl)cc2)c(O)c2ccccc21 | . | . | . | . | . | . | / | / | /
COC(=O)C1=C(c2c(C)noc2C)C[C@@H]2CC[C@H]1N2C(=O)NC1CCCCC1 | / | / | / | / | / | . | / | / | /
O=C1CC(=O)N(c2cccc(C(F)(F)F)c2)C(=O)N1 | . | . | . | . | . | . | / | / | /
c1ccc2c3c(ccc2c1)OCC1CONC31 (stereo not drawn) | . | . | . | . | . | / | / | / | /
Oc1ccccc1-[n+]1c(-c2ccccc2)cc(-c2ccccc2)c(O)c1-c1ccccc1 | . | . | . | . | -8.4 | . | . | . | .
O=c1[nH]c(=S)n(C2CC2)c(O)c1C=NCC1CCCO1 (stereo not drawn) | . | . | . | . | . | . | / | / | /
COc1ccccc1N1CCN(C2CCCN(C(=O)COc3ccccc3Cl)C2)CC1 (stereo not drawn) | . | . | . | . | . | . | . | . | .
C[n+]1ccc(-c2cc[n+](C)cc2)cc1 | / | / | / | / | / | . | / | / | /
CNC(=O)c1cccn(Cc2ccc(C(F)(F)F)cc2)c1=O | . | . | . | . | . | . | / | / | /
CC(=NCCN1CCCCC1)c1c(O)n(-c2ccccc2)c(=O)[nH]c1=O | . | . | . | . | . | . | . | . | .
Cc1ccc(NS(=O)(=O)c2ccc(OCC(=O)N3CCN(C)CC3)cc2)cc1 | . | . | . | . | . | . | / | / | /
Cc1ccc(-c2cc(-c3ccccc3)cc(-c3ccccc3)[n+]2-c2ccccc2)cc1 | . | -9.68 | . | . | -9.24 | . | 75.0% | 79.0% | 33.5%
O=C(c1ccccc1F)c1cn(Cc2ccc(F)cc2)c2ccccc12 | . | . | . | . | -8.7 | . | 50% | . | 34%
Fc1ccc(C[n+]2c(-c3ccccc3)cc(-c3ccccc3)cc2-c2ccccc2)cc1 | . | -9.3 | 6 | . | -11 | / | 52% | 68% | .
O=c1[nH]c(=S)n(CCC2=CCCCC2)c(O)c1/C=N/Nc1ccccc1 | . | . | . | . | . | . | . | . | 25%
CCc1ccc(N2C(=O)NC(=O)/C(=C/c3cccn3CCOc3ccc(C(C)CC)cc3)C2=O)cc1 (stereo not drawn) | . | . | . | . | . | . | . | . | .
COc1cc(CN2CCCC(C(=O)c3sccc3C)C2)cc(Cl)c1O (stereo not drawn) | . | . | . | . | . | . | . | . | .
COc1cc(C)c(CN2CC=C(c3ccc(F)cc3)CC2)cc1C | . | . | . | . | . | . | . | . | .
SMILES | hERG protect | Kir21 inh | KCNQ1 block | KCNQ1 pot | KCNK9 inh | KCNK3 inh | KCNK9 block conf | Kir2-1 spec | HEK293 Tl ctr
COc1ccccc1OCC(=O)N1CCCC(N(C)Cc2ccccc2)C1 (stereo not drawn) | . | . | . | . | . | . | / | / | /
Nc1ccc(CCN2CCN(c3cccc(C(F)(F)F)c3)CC2)cc1 | . | . | . | . | . | . | . | . | .
Cc1cccc(CN2CCCC(C(=O)c3cccc(OC(C)C)c3)C2)n1 (stereo not drawn) | . | . | . | . | . | . | . | . | .
CCCCC/C(=N\O)c1c[nH]c2ccccc12 | . | . | . | . | -13 | . | 56% | . | 25%
O=C(c1ccc(Cl)cc1)C1CCCN(Cc2cccc3cccnc23)C1 (stereo not drawn) | . | . | . | . | . | . | . | . | .
Cc1ccc(OP2(=O)Nc3cc(C)c(C)cc3S2)cc1 (stereo not drawn) | / | / | / | / | / | . | / | / | /
NCCc1ccc(OCc2ccccc2)c(OCc2ccccc2)c1 | / | / | / | / | / | . | / | / | /
Cn1cc(C=C(C#N)C#N)c2ccccc21 | . | . | . | . | -8.4 | . | . | . | 52%
OC(CN1CC=C(c2ccccc2)CC1)c1ccccc1 (stereo not drawn) | . | . | . | . | . | . | / | / | /
CCOC(=O)C1(CCOc2ccccc2)CCN(Cc2ccc(C)s2)CC1 | . | . | . | . | . | . | / | / | /
CCN(CC)c1ccc(CC2C(=O)N(C)C(=O)N(C)C2=O)cc1 | . | . | . | . | . | . | . | . | .
COC1C(C)OC(OC2CC(C)(O)Cc3cc4c(c(O)c32)C(=O)c2c(O)cc3c(c2C4=O)OC2OC3(C)C(O)C(N(C)C)C2O)C(OC)C1(C)OC (stereo not drawn) | / | / | / | / | / | . | / | / | /
COc1cccc(C(=O)C2CCCN(Cc3cccc(C)n3)C2)c1 (stereo not drawn) | . | . | . | . | . | . | / | / | /
Cc1[nH]c2ccccc2c1CN1CCCCC1 | / | / | / | / | / | . | / | / | /
COc1cccc(C(=O)C2CCCN(Cc3ccc4nsnc4c3)C2)c1 (stereo not drawn) | . | . | . | . | . | . | . | . | .
